High-throughput results from PubChem.
Rtt109 HAT inh = inhibitors of C. albicans Rtt109/Vps75 HAT, primary screen, biochemical, ThioGlo CoA-SH fluorescence, plate reader. Histone acetyltransferase RTT109 (Candida albicans (strain SC5314 / ATCC MYA-2876)), …. purified Rtt109/Vps75, 4 h. inhibition, % at 34.9 µM. hit rate 0.16% among 330,000. AID 540336, 2011;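 active = inhibition of at least 50% in every replicate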
Dyrk1A ADPGlo = rat Dyrk1A kinase inhibitors, primary screen, biochemical, single point, plate reader. ADP-Glo luminescence, NFATc1 peptide. inhibition, % at 12.5 µM. hit rate 0.43% among 310,000. Dual specificity tyrosine-phosphorylation-regulated kinase 1A (Rattus norvegicus), Q63470; in the data active = inhibition above about 50%
dFosB act = activators of delta FosB homodimer, primary screen, biochemical, fluorescence polarization, TAMRA-CDK5 oligo, single point; purified delta FosB; percent of positive-control signal above neutral wells; activation, % at 25 µM; hit rate 0.99% among 340,000;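 active = mean activation above about 17%, with every replicate also reaching it, limit read from the data, passing the limit was not always enough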
Target sequence (P13346 whole entry, looked up): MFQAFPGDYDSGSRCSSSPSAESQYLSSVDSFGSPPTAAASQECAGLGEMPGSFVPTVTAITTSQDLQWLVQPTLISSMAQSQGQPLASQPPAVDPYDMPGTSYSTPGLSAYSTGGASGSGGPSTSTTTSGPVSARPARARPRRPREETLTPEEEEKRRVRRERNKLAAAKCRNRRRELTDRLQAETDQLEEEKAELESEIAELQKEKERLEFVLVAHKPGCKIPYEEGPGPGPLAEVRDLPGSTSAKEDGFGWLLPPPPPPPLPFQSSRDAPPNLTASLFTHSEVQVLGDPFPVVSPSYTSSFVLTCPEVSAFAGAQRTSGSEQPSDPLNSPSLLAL
CAL PDZ FP-1 = CAL PDZ peptide-binding inhibitors, primary screen, biochemical, fluorescence polarization, Cer-tagged CAL PDZ, HTS; purified CAL PDZ, TMR-peptide fluorescence polarization, 1 h; hit rate 0.02% among 330,000; inhibition, % at 20 µM; Golgi-associated PDZ and coiled-coil motif-containing protein (Homo sapiens), Q9HD26; AID 504414, 2011;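 active = highest replicate inhibition of at least 40%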
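Test system: purified CerCALP PDZ construct; Compound dosing: one concentration, 20 µM compound; Also added: TMR-labelled reporter peptide T*-PRC34 bound in PDZ groove; Read-out: inhibition from polarization loss; Controls: unlabelled peptide and DMSO controls; Signal: FP readout, S and P plane fluorescence; Incubation: 1 h at RT.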
CAL PDZ FP-2 = untagged CAL PDZ binding inhibitors, primary screen, biochemical, fluorescence polarization, HTS; inhibition, % at 24.9 µM; purified CAL PDZ, TMR-peptide fluorescence polarization, 1 h; Golgi-associated PDZ and coiled-coil motif-containing protein (Homo sapiens), Q9HD26; hit rate 0.92% among 300,000;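 active = mean inhibition of at least 30% with at least half of replicates also reaching 30%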
CDK5 inh = inhibitors of human CDK5/p35 kinase, primary screen, biochemical, single concentration; inhibition, % at 10 µM; Recombinant CDK5/p35, ADP-Glo luminescence, 60 min; Cyclin-dependent kinase 5 (Homo sapiens) + Cyclin-dependent kinase 5 activator 1 (Homo …; hit rate 0.01% among 330,000;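 active = highest replicate inhibition of at least 50% and at least 75% of replicates reaching 50%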
Numbers stand for hits. A selection: hits, their analogues and other compounds. The true share with any hit is near 2.2%.

What do the screens show for `CCOC(=O)n1c(=O)[nH]c2ccc(Br)cc21`?
Rtt109 HAT inh: inactive; Dyrk1A ADPGlo: inactive; dFosB act: inactive; CAL PDZ FP-1: inactive; CAL PDZ FP-2: inactive; CDK5 inh: inactive

Results for Cc1ccc(O)c(NC(=S)NC(=O)C(C)C)c1 ?
Rtt109 HAT inh: inactive; Dyrk1A ADPGlo: inactive; dFosB act: inactive; CAL PDZ FP-1: inactive; CAL PDZ FP-2: 33.8; CDK5 inh: inactive

How did CC1C/C(=C\c2ccccc2[N+](=O)[O-])c2nc3ccccc3c(C(=O)O)c2C1 (stereo not given) do in these assays?
Rtt109 HAT inh: inactive; Dyrk1A ADPGlo: inactive; dFosB act: inactive; CAL PDZ FP-1: inactive; CAL PDZ FP-2: 48.9; CDK5 inh: inactive

Results for COc1cccc(C(=O)NC2CC3CCC(C2)N3Cc2ccccc2)c1 (stereo not given) ?
Rtt109 HAT inh: inactive; Dyrk1A ADPGlo: inactive; dFosB act: inactive; CAL PDZ FP-1: inactive; CAL PDZ FP-2: 39; CDK5 inh: inactive

How did O=C(Nc1ccc(S(=O)(=O)N2CCCC2)cc1)c1ccc(OCC2CCCO2)cc1 (stereo not given) do in these assays?
Rtt109 HAT inh: inactive; Dyrk1A ADPGlo: inactive; dFosB act: inactive; CAL PDZ FP-1: inactive; CAL PDZ FP-2: 53; CDK5 inh: inactive

Results for CC(C)CCC(CCN1CCCC1)c1ccc2c(c1)OCO2 (stereo not given) ?
Rtt109 HAT inh: inactive; Dyrk1A ADPGlo: inactive; dFosB act: inactive; CAL PDZ FP-1: inactive; CAL PDZ FP-2: 74.4; CDK5 inh: inactive

How did CCN(CC)CCOC(=O)c1ccc(N/C=C(/C#N)c2nc(-c3ccc(OC)c(OC)c3)cs2)cc1 do in these assays?
Rtt109 HAT inh: inactive; Dyrk1A ADPGlo: inactive; dFosB act: 164.9; CAL PDZ FP-1: inactive; CAL PDZ FP-2: inactive; CDK5 inh: inactive

What do the screens show for `Cn1c(=O)c2nc(Cl)c(-c3ccccc3)nc2n(C)c1=O`?
Rtt109 HAT inh: inactive; Dyrk1A ADPGlo: inactive; dFosB act: inactive; CAL PDZ FP-1: inactive; CAL PDZ FP-2: inactive

How did CSc1ccccc1OCc1cc(C(=O)N2CCN(c3ccccc3)CC2C)no1 (stereo not given) do in these assays?
Rtt109 HAT inh: inactive; Dyrk1A ADPGlo: inactive; dFosB act: inactive; CAL PDZ FP-1: inactive; CAL PDZ FP-2: 68.9; CDK5 inh: inactive

Results for Cc1cc(C)c(C)c(S(=O)(=O)N2CCN(c3ncnc4ccccc34)CC2)c1C ?
Rtt109 HAT inh: inactive; dFosB act: inactive; CAL PDZ FP-1: inactive; CAL PDZ FP-2: inactive; CDK5 inh: inactive

What do the screens show for `O=C(Cc1cccc(NC(=O)C2CCCN(C(=O)C3CCC3)C2)c1)Nc1cccc(C(=O)N2CCOCC2)c1` (stereo not given)?
Rtt109 HAT inh: inactive; Dyrk1A ADPGlo: inactive; dFosB act: inactive; CAL PDZ FP-1: inactive; CAL PDZ FP-2: inactive; CDK5 inh: inactive

What do the screens show for `CSc1c(SCc2ccccc2)cnn(-c2ccccc2)c1=O`?
Rtt109 HAT inh: 58.1; Dyrk1A ADPGlo: inactive; dFosB act: inactive; CAL PDZ FP-1: inactive; CAL PDZ FP-2: inactive; CDK5 inh: inactive

How did CN(C(=O)c1ccc2c(c1)OCO2)C1(C)CCS(=O)(=O)C1 (stereo not given) do in these assays?
Rtt109 HAT inh: inactive; Dyrk1A ADPGlo: inactive; dFosB act: inactive; CAL PDZ FP-1: inactive; CAL PDZ FP-2: inactive; CDK5 inh: inactive

How did Cc1cc(Cl)ccc1NC(=O)C1CCN(S(C)(=O)=O)CC1 do in these assays?
Rtt109 HAT inh: inactive; Dyrk1A ADPGlo: inactive; dFosB act: inactive; CAL PDZ FP-1: inactive; CAL PDZ FP-2: inactive; CDK5 inh: inactive

How did CC(C)(C)OC(=O)N1CCC(C(=O)N[C@@H](Cc2c[nH]c3ccccc23)C(=O)O)CC1 do in these assays?
Rtt109 HAT inh: inactive; Dyrk1A ADPGlo: inactive; dFosB act: inactive; CAL PDZ FP-2: inactive; CDK5 inh: inactive

How did Cc1cc(C(=O)COC(=O)c2ccc(O)cc2O)c(C)n1C(C)C do in these assays?
Rtt109 HAT inh: inactive; Dyrk1A ADPGlo: inactive; dFosB act: inactive; CAL PDZ FP-1: inactive; CAL PDZ FP-2: inactive; CDK5 inh: inactive

Results for CCS(=O)(=O)c1nc(S(=O)(=O)c2ccc(C)cc2)c(N2CCN(C)CC2)s1 ?
Rtt109 HAT inh: inactive; dFosB act: inactive; CAL PDZ FP-1: inactive; CAL PDZ FP-2: inactive
